Measured values reported in PMC2229510 (The Journal of General Physiology, 2001).
Like-named read-outs stand apart in the source and are kept apart here.

Experiments:
[1] = target: aspartate receptor QQEE receptor–kinase signaling complex (Salmonella typhimurium, UniProt P02941, E302Q/Q309E); assay: in vitro receptor-coupled kinase assay, attractant titration, QQEE receptor; format: biochemical, S. typhimurium
[2] = target: aspartate receptor EQEQ receptor–kinase signaling complex (Salmonella typhimurium, UniProt P02941, E302Q/E491Q/Q295E/Q309E); assay: in vitro receptor-coupled kinase assay, attractant titration, EQEQ receptor; format: biochemical, S. typhimurium
[3] = target: aspartate receptor EEQE receptor–kinase signaling complex (Salmonella typhimurium, UniProt P02941, Q295E); assay: in vitro receptor-coupled kinase assay, attractant titration, EEQE receptor; format: biochemical, S. typhimurium
[4] = target: aspartate receptor QQQE receptor–kinase signaling complex (Salmonella typhimurium, UniProt P02941, E302Q); assay: in vitro receptor-coupled kinase assay, attractant titration, QQQE receptor; format: biochemical, S. typhimurium
[5] = target: aspartate receptor QEQE (wild type) receptor–kinase signaling complex (Salmonella typhimurium, UniProt P02941); assay: in vitro receptor-coupled kinase assay, attractant titration, QEQE; format: biochemical, S. typhimurium
Summary of the method: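 Native E. coli membranes carrying the receptor (about 10% of total protein) were mixed with purified CheA, CheW and excess CheY to reconstitute the signaling complex, with receptor in the low micromolar range. Kinase activity was read as radiolabeled phospho-CheY at 10-s initial-rate points across α-methyl-aspartate concentrations, normalized to the no-attractant maximum, with three measurements per point. K1/2 and Hill coefficient came from a multisite Hill fit using free attractant concentration.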

[6] = target: aspartate receptor EQQE receptor–kinase signaling complex (Salmonella typhimurium, UniProt P02941, E302Q/Q295E); assay: in vitro receptor-coupled kinase assay, attractant titration, EQQE receptor; format: biochemical, S. typhimurium
[7] = target: aspartate receptor QQEQ receptor–kinase signaling complex (Salmonella typhimurium, UniProt P02941, E302Q/E491Q/Q309E); assay: in vitro receptor-coupled kinase assay, attractant titration, QQEQ receptor; format: biochemical, S. typhimurium
[8] = target: aspartate receptor QEQQ receptor–kinase signaling complex (Salmonella typhimurium, UniProt P02941, E491Q); assay: in vitro receptor-coupled kinase assay, attractant titration, QEQQ receptor; format: biochemical, S. typhimurium
[9] = target: aspartate receptor QQQQ receptor–kinase signaling complex (Salmonella typhimurium, UniProt P02941, E302Q/E491Q); assay: in vitro receptor-coupled kinase assay, attractant titration, QQQQ receptor; format: biochemical, S. typhimurium
[10] = target: aspartate receptor QEEE receptor–kinase signaling complex (Salmonella typhimurium, UniProt P02941, Q309E); assay: in vitro receptor-coupled kinase assay, attractant titration, QEEE receptor; format: biochemical, S. typhimurium
[11] = target: aspartate receptor QEEQ receptor–kinase signaling complex (Salmonella typhimurium, UniProt P02941, E491Q/Q309E); assay: in vitro receptor-coupled kinase assay, attractant titration, QEEQ receptor; format: biochemical, S. typhimurium
[12] = target: aspartate receptor EEQQ receptor–kinase signaling complex (Salmonella typhimurium, UniProt P02941, E491Q/Q295E); assay: in vitro receptor-coupled kinase assay, attractant titration, EEQQ receptor; format: biochemical, S. typhimurium
[13] = target: aspartate receptor–kinase signaling complex (Salmonella enterica subsp. enterica serovar Typhimurium, UniProt P02941); format: biochemical, S. typhimurium; conditions: pure off-state, extrapolated from the correlation
[14] = target: aspartate receptor EQEE receptor–kinase signaling complex (Salmonella typhimurium, UniProt P02941, E302Q/Q295E/Q309E); assay: in vitro receptor-coupled kinase assay, attractant titration, EQEE receptor; format: biochemical, S. typhimurium
[15] = target: aspartate receptor EQQQ receptor–kinase signaling complex (Salmonella typhimurium, UniProt P02941, E302Q/E491Q/Q295E); assay: in vitro receptor-coupled kinase assay, attractant titration, EQQQ receptor; format: biochemical, S. typhimurium
[16] = target: aspartate receptor EEEQ receptor–kinase signaling complex (Salmonella typhimurium, UniProt P02941, E491Q/Q295E/Q309E); assay: in vitro receptor-coupled kinase assay, attractant titration, EEEQ receptor; format: biochemical, S. typhimurium
QQQQ receptor = QQQQ receptor (Salmonella typhimurium, UniProt P02941, E302Q/E491Q); assay: L-aspartate binding to QQQQ receptor; conditions: given binding constant for QQQQ receptor

Question: How did the IC50 [1] turn out when `CC(N)(CC(=O)O)C(=O)O` (racemic) [α-methyl-aspartate, α-methyl-D,L-aspartate] was run?
Answer: Its IC50 is 31 ± 2 µM.

Question: What about the “Measured Hill coefficient” value ([1]; QQEE receptor, attractant titration, Hill fit) of the same compound?
Answer: The value was 2.2 ± 0.2.

Question: And the IC50 [2]?
Answer: The IC50 was 14 ± 1 µM.

Question: What about the “Measured Hill coefficient” value ([2]; EQEQ receptor, attractant titration, Hill fit) of the same compound?
Answer: The value was 2.9 ± 0.3.

Question: What about the IC50 [3] of the same compound?
Answer: The IC50 was 23 ± 2 µM.

Question: What about the “Measured Hill coefficient” value ([3]; EEQE receptor, attractant titration, Hill fit) of the same compound?
Answer: Its value is 1.8 ± 0.1.

Question: What about the IC50 [4] of the same compound?
Answer: The IC50 was 98 ± 4 µM.

Question: And the “Measured Hill coefficient” value ([4]; QQQE receptor, attractant titration, Hill fit)?
Answer: Its value is 3.3 ± 0.4.

Question: And the IC50 [5]?
Answer: The IC50 was 23 ± 4 µM.

Question: What about the “Measured Hill coefficient” value ([5]; QEQE (wild type) receptor, attractant titration, Hill fit) of the same compound?
Answer: Its value is 1.8 ± 0.1.

Question: What about the IC50 [6] of the same compound?
Answer: Its IC50 is 14 ± 2 µM.

Question: And the “Measured Hill coefficient” value ([6]; EQQE receptor, attractant titration, Hill fit)?
Answer: The value was 2.1 ± 0.3.

Question: And the IC50 [7]?
Answer: The IC50 was 54 ± 6 µM.

Question: What about the “Measured Hill coefficient” value ([7]; QQEQ receptor, attractant titration, Hill fit) of the same compound?
Answer: The value was 2.0 ± 0.5.

Question: And the IC50 [8]?
Answer: The IC50 was 62 ± 3 µM.

Question: What about the “Measured Hill coefficient” value ([8]; QEQQ receptor, attractant titration, Hill fit) of the same compound?
Answer: The value was 2.2 ± 0.3.

Question: And the IC50 [9]?
Answer: The IC50 was 97 ± 4 µM.

Question: What about the “Measured Hill coefficient” value ([9]; QQQQ receptor, attractant titration, Hill fit) of the same compound?
Answer: The value was 2.2 ± 0.2.

Question: What about the IC50 [10] of the same compound?
Answer: Its IC50 is 9 ± 1 µM.

Question: And the “Measured Hill coefficient” value ([10]; QEEE receptor, attractant titration, Hill fit)?
Answer: The value was 1.7 ± 0.1.

Question: What about the IC50 [11] of the same compound?
Answer: The IC50 was 19 ± 2 µM.

Question: What about the “Measured Hill coefficient” value ([11]; QEEQ receptor, attractant titration, Hill fit) of the same compound?
Answer: The value was 2.4 ± 0.5.

Question: What about the IC50 [12] of the same compound?
Answer: The IC50 was 19 ± 2 µM.

Question: And the “Measured Hill coefficient” value ([12]; EEQQ receptor, attractant titration, Hill fit)?
Answer: Its value is 1.9 ± 0.2.

Question: And the “K1/2 of the off-state (inactivated conformation)” value [13]?
Answer: The value was “micromolar to submicromolar range”.

Question: What about the “K1/2 of the off-state (inactivated conformation)” value ([13]; listed as α-methyl aspartate) of the same compound?
Answer: The value was “submicromolar to micromolar range”.

Question: And the IC50 [14]?
Answer: Its IC50 is 16 ± 4 µM.

Question: And the “Measured Hill coefficient” value ([14]; EQEE receptor, attractant titration, Hill fit)?
Answer: The value was 1.6 ± 0.4.

Question: What about the IC50 [15] of the same compound?
Answer: Its IC50 is 39 ± 4 µM.

Question: What about the “Measured Hill coefficient” value ([15]; EQQQ receptor, attractant titration, Hill fit) of the same compound?
Answer: Its value is 2.0 ± 0.3.

Question: What about the IC50 [16] of the same compound?
Answer: Its IC50 is 9 ± 3 µM.

Question: And the “Measured Hill coefficient” value ([16]; EEEQ receptor, attractant titration, Hill fit)?
Answer: The value was 1.1 ± 0.4.

Question: Which “free energy driving force toward the off-state on binding” value (QQQQ receptor) does the source give for `N[C@@H](CC(=O)O)C(=O)O` [L-aspartate] here?
Answer: Its value is “exceeding 8 kcal mol^−1”.
